Test results: PubChem BioAssay AID1736 (Vanderbilt High Throughput Screening Facility, 2009)
Inconclusive results are not listed. Active and inactive are the calls of the source.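 How the source made its calls: active means dose curve converging in at least two of three replicates, whether well supported or a less certain trend; inactive means fewer than two replicates with a converged curve.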

molecular target: Solute carrier family 12 member 5 (Homo sapiens) (UniProt Q9H2X9); assay: KCC2 modulator potency by thallium flux, dose response, cell-based, HEK293 KCC2, FluoZin-2 fluorescence (AID 1736)
In short: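 Material: KCC2-expressing HEK cells; Reagent: thallium-containing stimulus buffer for thallium flux; Read-out: EC50 from normalized 10–20 s fluorescence slope; Compound: 11 points, 3-fold steps from 30 µM; Detection: FluoZin-2 AM fluorescence (0.5 µM dye), 480/540 nm, 1 Hz imaging; Repeats: triplicate, replicates fitted individually.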

Solute carrier family 12 member 5 (Homo sapiens), sequence (Q9H2X9 whole entry, looked up): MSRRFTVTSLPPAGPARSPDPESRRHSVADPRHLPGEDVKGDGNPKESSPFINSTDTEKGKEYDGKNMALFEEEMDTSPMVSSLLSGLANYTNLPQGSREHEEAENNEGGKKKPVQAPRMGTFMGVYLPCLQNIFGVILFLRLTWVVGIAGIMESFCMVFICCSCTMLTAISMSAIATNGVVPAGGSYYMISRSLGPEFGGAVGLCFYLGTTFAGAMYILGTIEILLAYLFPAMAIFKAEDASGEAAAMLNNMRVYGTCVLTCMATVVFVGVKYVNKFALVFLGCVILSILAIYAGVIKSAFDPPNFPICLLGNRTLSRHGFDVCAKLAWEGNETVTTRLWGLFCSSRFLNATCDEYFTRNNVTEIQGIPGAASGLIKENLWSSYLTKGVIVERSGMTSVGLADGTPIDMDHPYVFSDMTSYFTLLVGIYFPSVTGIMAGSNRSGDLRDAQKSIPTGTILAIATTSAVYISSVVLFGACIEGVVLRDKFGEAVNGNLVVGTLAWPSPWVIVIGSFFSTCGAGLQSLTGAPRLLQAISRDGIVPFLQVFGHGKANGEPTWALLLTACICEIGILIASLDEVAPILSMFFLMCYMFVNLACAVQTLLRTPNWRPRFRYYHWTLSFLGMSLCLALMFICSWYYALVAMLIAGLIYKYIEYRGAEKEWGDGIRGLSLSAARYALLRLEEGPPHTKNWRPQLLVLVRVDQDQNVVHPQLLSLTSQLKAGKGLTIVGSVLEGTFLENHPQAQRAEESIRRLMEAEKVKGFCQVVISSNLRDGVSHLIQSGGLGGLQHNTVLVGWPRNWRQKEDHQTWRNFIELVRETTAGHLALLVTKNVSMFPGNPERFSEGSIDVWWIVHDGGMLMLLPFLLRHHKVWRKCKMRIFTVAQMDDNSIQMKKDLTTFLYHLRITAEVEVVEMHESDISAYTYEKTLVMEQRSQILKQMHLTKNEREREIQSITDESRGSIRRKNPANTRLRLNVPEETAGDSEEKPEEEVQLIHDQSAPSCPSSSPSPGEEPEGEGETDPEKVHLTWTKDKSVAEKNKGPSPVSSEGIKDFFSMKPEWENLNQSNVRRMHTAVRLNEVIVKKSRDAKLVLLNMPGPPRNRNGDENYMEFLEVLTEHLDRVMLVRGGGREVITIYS

Row | Compound | EC50
1 | COc1ccccc1NC(=S)N=Nc1c(O)[nH]c2ccc(Br)cc12 | 508 nM
2 | O=C(Nn1c(O)c(C=C2N=c3ccccc3=N2)sc1=S)c1ccccc1Cl | 117 nM
3 | O=C(Nn1c(O)c(C=C2N=c3ccccc3=N2)sc1=S)c1ccccc1 | inactive
4 | Cc1ccc(/C=C2\SC(=S)N(/N=C/c3cc([N+](=O)[O-])ccc3O)C2=O)o1 | inactive
5 | C/C(=N\NC(=O)c1ccc(Br)cc1)C1C(=O)c2ccccc2C1=O | inactive
6 | N#CC1=C(N)NC(SCc2ccccc2)=C(C#N)C12CCCCC2 | inactive
7 | NC(=S)N=Nc1c(O)n(Cc2ccccc2)c2ccccc12 | 427 nM
8 | Cc1cccc(NC(=S)N=Nc2c(O)n(CN3CCOCC3)c3ccccc23)c1C | inactive
9 | O=C1C2Sc3[nH]c(=O)sc3C(c3ccccc3)C2C(=O)N1c1ccccc1 (centres undefined) | 67.7 nM
